Measured values from ChEMBL document CHEMBL4020842, “Discovery of N1-(4-((7-Cyclopentyl-6-(dimethylcarbamoyl)-7 H-pyrrolo[2,3- d]pyrimidin-2-yl)amino)phenyl)- N8-hydroxyoctanediamide as a Novel Inhibitor Targeting Cyclin-dependent Kinase 4/9 (CDK4/9) and Histone Deacetlyase1 (HDAC1) against Malignant Cancer” (J Med Chem, 2018).
Converted amounts (≈) assume the structure as drawn. The source made the active and inactive calls. The rule behind the calls is not given here.

Experiments:
A549 [1] = assay: Induction of apoptosis in human A549 cells assessed as necrotic cells at 5 uM after 48 hrs by annexin V-FITC/propidium iodide staining based flow cytometry (reference value: […]%); format: functional
A549 [2] = assay: Induction of apoptosis in human A549 cells assessed as necrotic cells at 10 uM after 48 hrs by annexin V-FITC/propidium iodide staining based flow cytometry (reference value: […]%); format: functional
A549 [3] = assay: Induction of apoptosis in human A549 cells assessed as late apoptotic cells at 10 uM after 48 hrs by annexin V-FITC/propidium iodide staining based flow cytometry (reference value: 0.88%); format: functional
NCI-H460 [4] = assay: Induction of apoptosis in human NCI-H460 cells assessed as live cells at 5 uM after 48 hrs by annexin V-FITC/propidium iodide staining based flow cytometry (reference value: 97.3%); format: functional
NCI-H460 [5] = assay: Induction of apoptosis in human NCI-H460 cells assessed as late apoptotic cells at 1 uM after 48 hrs by annexin V-FITC/propidium iodide staining based flow cytometry (reference value: 1.29%); format: functional
NCI-H460 [6] = assay: Induction of apoptosis in human NCI-H460 cells assessed as necrotic cells at 10 uM after 48 hrs by annexin V-FITC/propidium iodide staining based flow cytometry (reference value: 1.34%); format: functional
NCI-H460 [7] = assay: Induction of apoptosis in human NCI-H460 cells assessed as late apoptotic cells at 10 uM after 48 hrs by annexin V-FITC/propidium iodide staining based flow cytometry (reference value: 1.29%); format: functional
NCI-H460 [8] = assay: Induction of apoptosis in human NCI-H460 cells assessed as live cells at 10 uM after 48 hrs by annexin V-FITC/propidium iodide staining based flow cytometry (reference value: 97.3%); format: functional
T47D [9] = assay: Induction of apoptosis in human T47D cells assessed as late apoptotic cells at 10 uM after 48 hrs by annexin V-FITC/propidium iodide staining based flow cytometry (reference value: 6.16%); format: functional
T47D [10] = assay: Induction of apoptosis in human T47D cells assessed as live cells at 10 uM after 48 hrs by annexin V-FITC/propidium iodide staining based flow cytometry (reference value: 85.3%); format: functional
Hep 3B2 [11] = assay: Cell cycle arrest in human Hep3B cells assessed as accumulation at G2 phase at 2.5 to 10 uM after 24 hrs by propidium iodide staining based flow cytometry; format: functional
Summary of the method: (§1)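 Cells were exposed for 24 h to a range of concentrations (625 nM, 2.5 and 10 µM), with DMSO vehicle as control. They were then stained with propidium iodide and analysed by flow cytometry to obtain the percentages of cells in G0/G1, S and G2 phases.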

MDA-MB-231 [12] = assay: Induction of apoptosis in human MDA-MB-231 cells assessed as late apoptotic cells at 10 uM after 48 hrs by annexin V-FITC/propidium iodide staining based flow cytometry (reference value: 1.53%); format: functional
Hep 3B2 [13] = assay: Cell cycle arrest in human Hep3B cells assessed as decrease in S-phase at 625 nM after 24 hrs by propidium iodide staining based flow cytometry; format: functional; summary of the method: as §1
A549 [14] = assay: Cytotoxicity against human A549 cells assessed as reduction in cell viability after 72 hrs by CCK8 assay; format: functional, cell-based; details: A549, 72 h
T47D [15] = assay: Cell cycle arrest in human T47D cells assessed as decrease in S-phase at 625 nM after 24 hrs by propidium iodide staining based flow cytometry; format: functional; summary of the method: as §1
[16] = molecular target: Cyclin-dependent kinase 5/CDK5 activator 1 (Homo sapiens) (UniProt Q00535+Q15078); assay: Inhibition of recombinant human full length N-terminal 6His-tagged CDK5/N-terminal GST-tagged p25 co-expressed in baculovirus infected sf21 cells at 1 uM using histone H1 substrate in presence of [gamma33P]ATP after 10 mins by scintillation counting method relative to control
Sequence of Cyclin-dependent kinase 5/CDK5 activator 1 (Homo sapiens) (Q00535 whole entry): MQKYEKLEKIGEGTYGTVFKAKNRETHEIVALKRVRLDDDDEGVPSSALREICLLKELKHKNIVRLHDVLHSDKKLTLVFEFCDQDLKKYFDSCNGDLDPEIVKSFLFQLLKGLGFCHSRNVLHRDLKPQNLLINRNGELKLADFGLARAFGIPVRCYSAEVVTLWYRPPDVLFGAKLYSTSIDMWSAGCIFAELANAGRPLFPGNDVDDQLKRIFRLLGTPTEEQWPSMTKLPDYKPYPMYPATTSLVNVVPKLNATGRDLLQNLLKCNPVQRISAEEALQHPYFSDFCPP
Sequence of Cyclin-dependent kinase 5/CDK5 activator 1 (Homo sapiens) (Q15078 99-307 partner limits assumed): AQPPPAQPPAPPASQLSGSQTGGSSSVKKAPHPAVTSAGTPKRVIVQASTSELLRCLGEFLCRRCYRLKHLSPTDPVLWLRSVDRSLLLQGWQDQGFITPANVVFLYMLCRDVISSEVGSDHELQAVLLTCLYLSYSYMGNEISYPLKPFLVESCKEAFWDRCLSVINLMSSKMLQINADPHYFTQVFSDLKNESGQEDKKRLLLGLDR

HepG2 [17] = assay: Cell cycle arrest in human HepG2 cells assessed as accumulation at G0/G1 phase at 625 nM after 24 hrs by propidium iodide staining based flow cytometry; format: functional; summary of the method: as §1
[18] = molecular target: High affinity nerve growth factor receptor (Homo sapiens, UniProt P04629); assay: Inhibition of recombinant human N-terminal His6-tagged TrkA (440-end residues) expressed in baculovirus infected sf21 cells
Sequence of High affinity nerve growth factor receptor (P04629 whole entry): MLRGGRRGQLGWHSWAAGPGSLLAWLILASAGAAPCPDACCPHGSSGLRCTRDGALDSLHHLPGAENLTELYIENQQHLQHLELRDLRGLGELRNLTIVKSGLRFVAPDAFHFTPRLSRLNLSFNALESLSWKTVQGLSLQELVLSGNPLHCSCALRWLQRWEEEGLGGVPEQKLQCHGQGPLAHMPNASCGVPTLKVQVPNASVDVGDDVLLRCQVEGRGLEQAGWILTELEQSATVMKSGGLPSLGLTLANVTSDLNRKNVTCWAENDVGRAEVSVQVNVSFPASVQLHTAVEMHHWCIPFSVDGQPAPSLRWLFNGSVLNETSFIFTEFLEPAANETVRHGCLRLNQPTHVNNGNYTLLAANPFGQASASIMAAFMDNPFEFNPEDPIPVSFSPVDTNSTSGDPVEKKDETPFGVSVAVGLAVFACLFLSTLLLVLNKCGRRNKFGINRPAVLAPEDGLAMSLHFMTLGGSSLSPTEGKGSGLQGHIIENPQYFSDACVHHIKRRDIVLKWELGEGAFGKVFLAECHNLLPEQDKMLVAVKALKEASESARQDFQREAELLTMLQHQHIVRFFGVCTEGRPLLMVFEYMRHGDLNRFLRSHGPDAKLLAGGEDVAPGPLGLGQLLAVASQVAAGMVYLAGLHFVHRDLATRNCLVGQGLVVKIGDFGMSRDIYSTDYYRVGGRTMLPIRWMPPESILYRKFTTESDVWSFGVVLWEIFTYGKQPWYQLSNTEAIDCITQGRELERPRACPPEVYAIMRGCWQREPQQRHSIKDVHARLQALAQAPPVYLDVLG

HepG2 [19] = assay: Cytotoxicity against human HepG2 cells assessed as reduction in cell viability after 72 hrs by CCK8 assay; format: functional, cell-based; details: HepG2, 72 h
MDA-MB-468 = assay: Cytotoxicity against human MDA-MB-468 cells assessed as reduction in cell viability after 72 hrs by CCK8 assay; format: functional, cell-based; details: MDA-MB-468, 72 h
CDK4/Cyclin D3 = CDK4/Cyclin D3 (Homo sapiens, UniProt P11802); assay: Inhibition of recombinant human full length N-terminal GST-tagged CDK4/Cyclin-D3 co-expressed in baculovirus infected sf21 cells using Rb substrate in presence of [gamma33P]ATP after 10 mins by scintillation counting method
Sequence of CDK4/Cyclin D3 (P11802 whole entry): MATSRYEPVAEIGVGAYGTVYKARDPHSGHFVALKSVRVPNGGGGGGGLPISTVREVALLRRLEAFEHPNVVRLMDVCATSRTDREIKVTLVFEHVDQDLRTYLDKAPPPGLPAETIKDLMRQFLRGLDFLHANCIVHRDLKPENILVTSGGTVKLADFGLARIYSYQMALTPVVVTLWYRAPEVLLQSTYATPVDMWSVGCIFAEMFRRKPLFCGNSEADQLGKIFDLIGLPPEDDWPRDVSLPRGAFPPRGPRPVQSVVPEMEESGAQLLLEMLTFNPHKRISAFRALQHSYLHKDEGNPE
Sequence of CDK4/Cyclin D3 (P30281 whole entry, further chain): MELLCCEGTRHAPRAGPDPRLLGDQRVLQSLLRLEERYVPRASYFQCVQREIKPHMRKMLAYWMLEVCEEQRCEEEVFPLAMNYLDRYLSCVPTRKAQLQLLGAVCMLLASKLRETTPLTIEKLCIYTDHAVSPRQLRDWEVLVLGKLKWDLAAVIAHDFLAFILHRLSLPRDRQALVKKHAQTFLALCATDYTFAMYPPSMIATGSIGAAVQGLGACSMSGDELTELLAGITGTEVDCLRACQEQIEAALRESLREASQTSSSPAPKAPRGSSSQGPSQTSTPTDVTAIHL

HepG2 [20] = assay: Induction of apoptosis in human HepG2 cells assessed as early apoptotic cells at 1 uM after 48 hrs by annexin V-FITC/propidium iodide staining based flow cytometry (reference value: 0.3%); format: functional
Hep 3B2 [21] = assay: Induction of apoptosis in human Hep3B cells assessed as live cells at 5 uM after 48 hrs by annexin V-FITC/propidium iodide staining based flow cytometry (reference value: 97.9%); format: functional
MDA-MB-231 [22] = assay: Induction of apoptosis in human MDA-MB-231 cells after 48 hrs by annexin V-FITC/propidium iodide staining based flow cytometry; format: functional, cell-based
NCI-H460 [23] = assay: Induction of apoptosis in human NCI-H460 cells after 48 hrs by annexin V-FITC/propidium iodide staining based flow cytometry; format: functional, cell-based
HepG2 [24] = assay: Downregulation of CDK4 protein expression in human HepG2 cells after 48 hrs by Western blot method; format: functional, cell-based
T47D [25] = assay: Induction of apoptosis in human T47D cells assessed as caspase-3 cleavage after 48 hrs by Western blot method; format: functional, cell-based
Summary of the method: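 Cells were treated with or without test agent, alongside a control, for 48h. They were then lysed and analysed by Western blot for Bcl-2 protein and cleaved caspase 3.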

A549 [26] = assay: Induction of apoptosis in human A549 cells assessed as caspase-3 cleavage after 48 hrs by Western blot method; format: functional, cell-based
Summary of the method: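 Cells were treated with or without compound and control for 48 h, then lysed. Bcl-2 and cleaved caspase 3 were assessed by Western blot.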

[27] = Aqueous solubility in water at 1 mg using methanesulfonic acid formulation sonicated for 24 hrs and incubated under unstirred condition for 24 hrs by HPLC method; format: physicochemical
[28] = AUC (0 to infinity) in Sprague-Dawley rat at 20 mg/kg, iv administered as single dose by HPLC analysis; format: ADME, organism-based; set-up: dose 20 mg/kg, route intravenous, time infinity; details: in vivo
[29] = Tmax in Sprague-Dawley rat at 20 mg/kg, po administered as single dose by HPLC analysis; format: ADME, organism-based; details: in vivo
[30] = MRT (0 to infinity) in Sprague-Dawley rat at 20 mg/kg, po administered as single dose by HPLC analysis; format: ADME, organism-based; details: in vivo
Mus musculus = assay: Downregulation of Bcl2 level in tumor of Balb/c mouse implanted with mouse Fluc-labeled 4T1 cells at 90 to 130 mg/kg, […] daily for 18 days by immunohistochemical analysis; format: functional, organism-based

CN(C)C(=O)c1cc2cnc(Nc3ccc(NC(=O)CCCCCCC(=O)NO)cc3)nc2n1C1CCCC1
Activity (A549 [1]): 4.16%
Activity (A549 [2]): 6.38%
Activity (A549 [3]): 27.7%
Activity (NCI-H460 [4]): 88.9%
Activity (NCI-H460 [5]): 1.48%
Activity (NCI-H460 [6]): 5.58%
Activity (NCI-H460 [7]): 10.9%
Activity (NCI-H460 [8]): 79.6%
Activity (T47D [9]): 17.1%
Activity (T47D [10]): 43.2%
Activity (Hep 3B2 [11]): Active
Activity (MDA-MB-231 [12]): 6.59%
Activity (Hep 3B2 [13]): Active
IC50 (A549 [14]): 1330 nM
Activity (T47D [15]): Active
inhibition [16]: 78%
Activity (HepG2 [17]): Active
IC50 [18]: 31 nM
IC50 (HepG2 [19]): 3370 nM
IC50 (MDA-MB-468): 1820 nM
IC50 (CDK4/Cyclin D3): 8.8 nM
Activity (HepG2 [20]): 2.6%
Activity (Hep 3B2 [21]): 81%
Activity (MDA-MB-231 [22]): Dose-dependent effect
Activity (NCI-H460 [23]): Dose-dependent effect
Activity (HepG2 [24]): Dose-dependent effect
Activity (T47D [25]): Active
Activity (A549 [26]): Active
solubility at 24 h [27]: 526 µg/mL (≈ 982 µM)
AUC(0-inf) [28]: 6160 ng·h/mL
Tmax [29]: 1.8 h
MRT inf [30]: 20.3 h
Activity (Mus musculus): Active
